# Data reported in ChEMBL document CHEMBL3865790, “2-(Phenylsulfonyl)quinoline N-hydroxyacrylamides as potent anticancer agents inhibiting histone deacetylase” (Eur J Med Chem, 2016).
# pIC50: −log10 of the molar value. Activity calls are given as the source filed them. The rule behind the calls is not given here.
# Legend:
# [1] = Antiproliferative activity against human HL60 cells after 48 hrs by SRB assay; assay type: functional, HL-60
# Summary of the method: (§1)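 Cells grown in RPMI 1640 with 10% FBS and antibiotics, then seeded in medium with 5% FBS. A T0 plate was fixed with 10% TCA at 24 h. Remaining cells were exposed to compound or DMSO for 48 h, TCA-fixed, and stained with 0.4% SRB in 1% acetic acid. Dye was solubilized in 10 mM Trizma base and read at 515 nm.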
# [2] = Antiproliferative activity against human HCT116 cells after 48 hrs by SRB assay; assay type: functional, HCT-116; summary of the method: as §1
# [3] = Antiproliferative activity against human PC3 cells after 48 hrs by SRB assay; assay type: functional, PC-3; summary of the method: as §1
# [4] = Antiproliferative activity against human A549 cells after 48 hrs by SRB assay; assay type: functional; summary of the method: as §1
# Histone deacetylase 1 = Histone deacetylase 1 (Homo sapiens, UniProt Q13547); experiment: Inhibition of C-terminal His/FLAG-tagged full length recombinant human HDAC1 expressed in baculovirus expression system assessed as release of 7-amino-4-methylcoumarin by fluorogenic assay
# Histone deacetylase 1, sequence (Q13547 whole entry): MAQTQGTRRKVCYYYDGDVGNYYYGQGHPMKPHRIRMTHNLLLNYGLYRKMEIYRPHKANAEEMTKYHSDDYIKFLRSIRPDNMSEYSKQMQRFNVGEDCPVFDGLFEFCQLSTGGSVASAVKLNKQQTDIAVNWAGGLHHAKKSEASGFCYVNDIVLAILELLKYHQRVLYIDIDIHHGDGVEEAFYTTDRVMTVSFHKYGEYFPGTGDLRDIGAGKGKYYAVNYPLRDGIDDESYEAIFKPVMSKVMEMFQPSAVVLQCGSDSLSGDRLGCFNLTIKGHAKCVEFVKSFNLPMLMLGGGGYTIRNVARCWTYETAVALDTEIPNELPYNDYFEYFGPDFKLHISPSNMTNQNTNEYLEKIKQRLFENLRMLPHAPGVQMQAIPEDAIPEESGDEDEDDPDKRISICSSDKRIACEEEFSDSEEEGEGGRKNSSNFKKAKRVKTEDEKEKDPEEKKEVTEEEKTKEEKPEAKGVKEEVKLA
# Histone deacetylase 2 = Histone deacetylase 2 (Homo sapiens, UniProt Q92769); experiment: Inhibition of full length recombinant human HDAC2 expressed in baculovirus expression system assessed as release of 7-amino-4-methylcoumarin by fluorogenic assay
# Histone deacetylase 2, sequence (Q92769 whole entry): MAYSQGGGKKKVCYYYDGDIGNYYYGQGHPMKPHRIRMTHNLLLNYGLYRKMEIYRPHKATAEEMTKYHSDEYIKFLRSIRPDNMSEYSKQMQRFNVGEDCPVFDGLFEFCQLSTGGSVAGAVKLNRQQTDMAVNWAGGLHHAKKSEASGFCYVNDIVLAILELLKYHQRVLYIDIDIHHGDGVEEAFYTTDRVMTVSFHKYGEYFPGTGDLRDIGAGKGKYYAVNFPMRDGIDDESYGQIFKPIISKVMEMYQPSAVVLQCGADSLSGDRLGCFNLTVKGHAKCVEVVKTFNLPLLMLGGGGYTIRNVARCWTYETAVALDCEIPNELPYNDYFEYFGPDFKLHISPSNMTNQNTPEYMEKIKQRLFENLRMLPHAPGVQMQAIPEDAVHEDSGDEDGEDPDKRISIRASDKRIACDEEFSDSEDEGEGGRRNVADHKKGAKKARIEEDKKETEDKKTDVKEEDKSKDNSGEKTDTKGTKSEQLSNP
# [5] = molecular target: T1, Protein deacetylase HDAC6 (Homo sapiens, UniProt Q9UBN7); experiment: Inhibition of full length recombinant human HDAC6 expressed in baculovirus expression system assessed as release of 7-amino-4-methylcoumarin by fluorogenic assay
# T1 sequence (Q9UBN7 whole entry): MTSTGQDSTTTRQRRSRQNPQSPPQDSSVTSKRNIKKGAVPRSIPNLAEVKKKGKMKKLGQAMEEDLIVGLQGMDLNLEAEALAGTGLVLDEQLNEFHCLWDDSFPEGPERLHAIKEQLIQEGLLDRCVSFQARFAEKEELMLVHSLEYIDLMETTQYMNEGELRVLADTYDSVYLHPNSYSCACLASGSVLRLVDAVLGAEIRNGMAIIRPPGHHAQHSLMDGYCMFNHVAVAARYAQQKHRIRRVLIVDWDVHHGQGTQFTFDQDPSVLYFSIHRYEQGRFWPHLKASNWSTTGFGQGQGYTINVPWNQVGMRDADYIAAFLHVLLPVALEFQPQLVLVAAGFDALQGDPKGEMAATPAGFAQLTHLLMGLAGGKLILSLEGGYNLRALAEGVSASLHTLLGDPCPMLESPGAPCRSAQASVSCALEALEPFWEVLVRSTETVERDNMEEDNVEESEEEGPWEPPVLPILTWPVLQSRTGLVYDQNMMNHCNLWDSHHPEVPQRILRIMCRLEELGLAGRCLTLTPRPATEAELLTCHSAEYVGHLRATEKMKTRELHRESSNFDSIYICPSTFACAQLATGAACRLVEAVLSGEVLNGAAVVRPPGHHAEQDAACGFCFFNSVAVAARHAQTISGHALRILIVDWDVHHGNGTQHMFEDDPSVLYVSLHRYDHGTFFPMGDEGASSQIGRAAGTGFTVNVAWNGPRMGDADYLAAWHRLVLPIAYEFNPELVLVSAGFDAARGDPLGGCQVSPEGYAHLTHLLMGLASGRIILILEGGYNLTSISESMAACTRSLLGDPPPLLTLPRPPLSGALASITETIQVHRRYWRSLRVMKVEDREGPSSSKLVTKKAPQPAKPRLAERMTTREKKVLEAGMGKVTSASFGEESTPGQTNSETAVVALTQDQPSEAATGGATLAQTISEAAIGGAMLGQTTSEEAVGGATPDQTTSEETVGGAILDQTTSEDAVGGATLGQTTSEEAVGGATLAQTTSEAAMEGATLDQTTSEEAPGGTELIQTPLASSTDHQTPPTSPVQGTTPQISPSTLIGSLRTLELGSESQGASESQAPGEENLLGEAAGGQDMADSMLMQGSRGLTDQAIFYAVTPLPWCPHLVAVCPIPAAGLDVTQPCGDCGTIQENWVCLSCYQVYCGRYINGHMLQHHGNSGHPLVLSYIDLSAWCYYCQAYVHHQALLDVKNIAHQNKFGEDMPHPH
# Histone deacetylase 8 = molecular target: T2, Histone deacetylase 8 (Homo sapiens, UniProt Q9BY41); experiment: Inhibition of His-tagged full length recombinant human HDAC8 expressed in baculovirus expression system assessed as release of 7-amino-4-methylcoumarin by fluorogenic assay
# T2 sequence (Q9BY41 whole entry): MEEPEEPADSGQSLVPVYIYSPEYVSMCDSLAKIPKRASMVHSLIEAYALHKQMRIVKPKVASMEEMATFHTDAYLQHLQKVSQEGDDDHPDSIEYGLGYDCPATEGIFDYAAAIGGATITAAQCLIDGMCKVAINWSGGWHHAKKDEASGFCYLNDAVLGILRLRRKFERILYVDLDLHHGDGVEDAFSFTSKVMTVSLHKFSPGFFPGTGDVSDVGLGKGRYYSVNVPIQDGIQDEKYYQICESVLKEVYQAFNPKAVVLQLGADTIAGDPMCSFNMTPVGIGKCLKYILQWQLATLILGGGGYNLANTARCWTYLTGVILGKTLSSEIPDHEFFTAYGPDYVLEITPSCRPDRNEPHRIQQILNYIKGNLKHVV
# HCT-116 [6] = details: Homo sapiens, at 0.3 µM
# PC-3 = details: Homo sapiens, at 0.3 µM
# HCT-116 [7] = experiment: Antitumor activity in human HCT116 cells xenografted in nude mouse assessed as tumor growth inhibition administered daily through oral route; assay type: functional, cell-based
# Summary of the method: (§2)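 Male nude mice, 8 weeks old, implanted s.c. in the right flank with 1 x 10^7 log-phase HCT116 cells in PBS. Four groups of 7 received vehicle, 50 or 100 mg/kg test compound, or 200 mg/kg reference p.o. daily to endpoint, dosed at 10 mL/kg scaled to body weight. Tumor volume was taken as (w² × l)/2, and mice were monitored for adverse effects.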
# [8] = Antitumor activity against human HCT116 cells xenografted in nude mouse assessed as tumor growth inhibition at 50 mg/kg, po qd; assay type: functional; details: HCT-116, po, read-out: TGI; summary of the method: as §2
# [9] = Antitumor activity against human HCT116 cells xenografted in nude mouse assessed as tumor growth inhibition at 100 mg/kg, po qd; assay type: functional; details: HCT-116, po, read-out: TGI; summary of the method: as §2
# Mus musculus [10] = experiment: Toxicity in nude mouse xenografted with human HCT116 cells assessed as change in body weight at 50 to 100 mg/kg, po qd; assay type: organism-based, HCT-116; details: in vivo
# Mus musculus [11] = experiment: Toxicity in nude mouse xenografted with human HCT116 cells assessed as change in body weight at 200 mg/kg, po qd; assay type: organism-based, HCT-116; details: in vivo
Structure (SMILES),"GI50 ([1]; Homo sapiens, HL-60, 48 h)","GI50 ([2]; Homo sapiens, HCT-116, 48 h)","GI50 ([3]; Homo sapiens, PC-3, 48 h)","GI50 ([4]; Homo sapiens, A549, 48 h)",other results
O=C(/C=C/c1cccc(S(=O)(=O)c2ccc3cccc(Cl)c3n2)c1)NO,2640 nM,1310 nM,1350 nM,1420 nM,–
O=C(/C=C/c1cccc(S(=O)(=O)c2ccc3cc(Cl)ccc3n2)c1)NO,1330 nM,920 nM,760 nM,1010 nM,–
COc1ccc2nc(S(=O)(=O)c3cccc(/C=C/C(=O)NO)c3)ccc2c1,720 nM,240 nM,280 nM,350 nM,–
COc1ccc(S(=O)(=O)c2nc3ccccc3cc2/C=C/C(=O)NO)cc1,> 10000 nM,> 10000 nM,> 10000 nM,> 10000 nM,–
COc1ccc(S(=O)(=O)c2ccc3c(/C=C/C(=O)NO)cccc3n2)cc1,> 10000 nM,> 10000 nM,> 10000 nM,> 10000 nM,–
O=C(/C=C/c1cccc(S(=O)(=O)c2ccccn2)c1)NO,1980 nM,1480 nM,2650 nM,1710 nM,–
O=C(/C=C/c1cccc(S(=O)(=O)c2ccc3cccc(F)c3n2)c1)NO,720 nM,440 nM,320 nM,640 nM,pIC50 (Histone deacetylase 1): 8.24; pIC50 (Histone deacetylase 2): 7.82; pIC50 [5]: 8.23; pIC50 (Histone deacetylase 8): 6.70; inhibition (HCT-116 [6]): Active; inhibition (PC-3): Active
O=C(/C=C/c1cccc(S(=O)(=O)c2ccc3ccccc3n2)c1)NO,290 nM,80 nM,150 nM,270 nM,pIC50 (Histone deacetylase 1): 7.85; pIC50 (Histone deacetylase 2): 7.94; pIC50 [5]: 7.82; pIC50 (Histone deacetylase 8): 6.89; TGI (HCT-116 [7]): Dose-dependent effect; inhibition in vivo at 50 mg/kg [8]: 32.2%; inhibition in vivo at 100 mg/kg [9]: 58.8%; Activity (Mus musculus [10]): Non-Toxic; inhibition (HCT-116 [6]): Active; inhibition (PC-3): Active
O=C(/C=C/c1cccc(C(=O)c2ccc3ccccc3n2)c1)NO,1230 nM,350 nM,470 nM,840 nM,–
COc1ccc(S(=O)(=O)c2ccc3cccc(/C=C/C(=O)NO)c3n2)cc1,1170 nM,310 nM,790 nM,1320 nM,–
O=C(/C=C/c1cccc(S(=O)(=O)Nc2ccccc2)c1)NO [BELINOSTAT],1090 nM,130 nM,390 nM,780 nM,pIC50 [5]: 7.30; inhibition (HCT-116 [6]): Active; inhibition (PC-3): Active
COc1ccc(S(=O)(=O)c2ccc3ccc(/C=C/C(=O)NO)cc3n2)cc1,830 nM,240 nM,1010 nM,1510 nM,–
COc1ccc(S(=O)(=O)c2ccc3cc(/C=C/C(=O)NO)ccc3n2)cc1,1140 nM,1390 nM,1350 nM,4750 nM,–
O=C(CCCCCCC(=O)Nc1ccccc1)NO [VORINOSTAT],–,–,–,–,GI50 [1]: 1740 nM; GI50 [2]: 150 nM; GI50 [3]: 730 nM; GI50 [4]: 1020 nM; Activity (Mus musculus [11]): Non-Toxic
O=C(/C=C/c1ccc(S(=O)(=O)c2ccc3ccccc3n2)cc1)NO,800 nM,310 nM,490 nM,880 nM,–
O=C(/C=C/c1ccc(C(=O)c2ccc3ccccc3n2)cc1)NO,1150 nM,360 nM,560 nM,1130 nM,–
